One may read the inhibition as the drop in the measured response relative to a control, in per cent. Low readings indicate a response near the control, high ones a response far below the control.

SMILES strings stand for the structures. Bounds are passed on as bounds.

This is an account of results in ChEMBL document CHEMBL1165965, “Synthesis and structure-activity relationships of 1,2,3,4-tetrahydropyrido[2,3-b]pyrazines as potent and selective inhibitors of the anaplastic lymphoma kinase” (Bioorg Med Chem, 2010).

In experiment [1] the target is T1, Cyclin-dependent kinase-like 5 (Homo sapiens) (UniProt O76039).
T1 sequence (whole entry): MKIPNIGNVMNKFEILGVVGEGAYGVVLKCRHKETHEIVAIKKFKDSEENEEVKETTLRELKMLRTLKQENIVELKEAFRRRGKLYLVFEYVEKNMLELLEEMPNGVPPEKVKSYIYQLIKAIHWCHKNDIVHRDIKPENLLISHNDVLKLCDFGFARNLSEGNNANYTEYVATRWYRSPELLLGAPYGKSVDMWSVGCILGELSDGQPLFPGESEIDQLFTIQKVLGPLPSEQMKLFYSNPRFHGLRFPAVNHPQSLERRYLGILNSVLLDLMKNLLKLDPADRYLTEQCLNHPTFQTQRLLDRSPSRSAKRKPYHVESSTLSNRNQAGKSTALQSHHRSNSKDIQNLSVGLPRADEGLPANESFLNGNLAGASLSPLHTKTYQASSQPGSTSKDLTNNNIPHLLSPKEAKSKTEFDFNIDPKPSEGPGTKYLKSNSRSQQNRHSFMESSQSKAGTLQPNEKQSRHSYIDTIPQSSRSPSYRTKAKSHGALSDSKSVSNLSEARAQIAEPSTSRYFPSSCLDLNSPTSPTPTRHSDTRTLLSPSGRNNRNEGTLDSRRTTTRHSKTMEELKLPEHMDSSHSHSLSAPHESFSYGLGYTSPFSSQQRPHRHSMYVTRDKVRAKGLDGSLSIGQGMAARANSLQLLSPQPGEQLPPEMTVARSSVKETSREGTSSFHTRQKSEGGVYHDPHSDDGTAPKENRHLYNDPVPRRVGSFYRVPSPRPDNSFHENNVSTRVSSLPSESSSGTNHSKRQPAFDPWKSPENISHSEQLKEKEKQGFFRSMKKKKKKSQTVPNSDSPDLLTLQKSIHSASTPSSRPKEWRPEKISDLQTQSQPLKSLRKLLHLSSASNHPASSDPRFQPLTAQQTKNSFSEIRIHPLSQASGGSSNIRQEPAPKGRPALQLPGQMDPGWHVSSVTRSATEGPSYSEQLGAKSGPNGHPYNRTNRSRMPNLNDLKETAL
Description: Inhibition of CDKL5 at 1 uM.

Experiment [2] concerns the target T2, Mitogen-activated protein kinase kinase kinase kinase 2 (Homo sapiens) (UniProt Q12851).
T2 sequence (whole entry): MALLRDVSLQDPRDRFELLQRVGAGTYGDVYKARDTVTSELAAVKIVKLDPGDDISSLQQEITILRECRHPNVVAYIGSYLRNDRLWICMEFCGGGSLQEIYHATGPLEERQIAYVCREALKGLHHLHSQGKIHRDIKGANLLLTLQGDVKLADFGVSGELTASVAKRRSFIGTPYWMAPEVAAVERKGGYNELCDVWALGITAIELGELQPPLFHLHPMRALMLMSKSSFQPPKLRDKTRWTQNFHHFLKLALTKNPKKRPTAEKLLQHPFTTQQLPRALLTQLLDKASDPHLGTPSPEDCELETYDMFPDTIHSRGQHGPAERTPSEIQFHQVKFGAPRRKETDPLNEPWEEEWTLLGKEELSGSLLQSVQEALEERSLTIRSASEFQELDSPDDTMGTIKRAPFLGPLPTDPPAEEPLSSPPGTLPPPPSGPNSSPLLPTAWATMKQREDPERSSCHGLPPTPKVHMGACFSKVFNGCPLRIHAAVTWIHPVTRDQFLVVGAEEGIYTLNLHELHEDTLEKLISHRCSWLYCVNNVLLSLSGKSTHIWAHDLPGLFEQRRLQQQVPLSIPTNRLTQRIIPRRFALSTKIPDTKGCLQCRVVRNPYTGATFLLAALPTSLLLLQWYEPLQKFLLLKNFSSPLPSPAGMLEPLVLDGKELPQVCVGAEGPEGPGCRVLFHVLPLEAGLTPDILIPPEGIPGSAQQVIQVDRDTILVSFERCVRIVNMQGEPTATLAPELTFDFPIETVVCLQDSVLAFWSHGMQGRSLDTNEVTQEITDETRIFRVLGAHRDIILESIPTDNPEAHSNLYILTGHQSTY
Description: Inhibition of MAP4K2 at 1 uM.

The target in experiment [3] is T3, Serine/threonine-protein kinase ULK1 (Homo sapiens) (UniProt O75385).
T3 sequence (whole entry): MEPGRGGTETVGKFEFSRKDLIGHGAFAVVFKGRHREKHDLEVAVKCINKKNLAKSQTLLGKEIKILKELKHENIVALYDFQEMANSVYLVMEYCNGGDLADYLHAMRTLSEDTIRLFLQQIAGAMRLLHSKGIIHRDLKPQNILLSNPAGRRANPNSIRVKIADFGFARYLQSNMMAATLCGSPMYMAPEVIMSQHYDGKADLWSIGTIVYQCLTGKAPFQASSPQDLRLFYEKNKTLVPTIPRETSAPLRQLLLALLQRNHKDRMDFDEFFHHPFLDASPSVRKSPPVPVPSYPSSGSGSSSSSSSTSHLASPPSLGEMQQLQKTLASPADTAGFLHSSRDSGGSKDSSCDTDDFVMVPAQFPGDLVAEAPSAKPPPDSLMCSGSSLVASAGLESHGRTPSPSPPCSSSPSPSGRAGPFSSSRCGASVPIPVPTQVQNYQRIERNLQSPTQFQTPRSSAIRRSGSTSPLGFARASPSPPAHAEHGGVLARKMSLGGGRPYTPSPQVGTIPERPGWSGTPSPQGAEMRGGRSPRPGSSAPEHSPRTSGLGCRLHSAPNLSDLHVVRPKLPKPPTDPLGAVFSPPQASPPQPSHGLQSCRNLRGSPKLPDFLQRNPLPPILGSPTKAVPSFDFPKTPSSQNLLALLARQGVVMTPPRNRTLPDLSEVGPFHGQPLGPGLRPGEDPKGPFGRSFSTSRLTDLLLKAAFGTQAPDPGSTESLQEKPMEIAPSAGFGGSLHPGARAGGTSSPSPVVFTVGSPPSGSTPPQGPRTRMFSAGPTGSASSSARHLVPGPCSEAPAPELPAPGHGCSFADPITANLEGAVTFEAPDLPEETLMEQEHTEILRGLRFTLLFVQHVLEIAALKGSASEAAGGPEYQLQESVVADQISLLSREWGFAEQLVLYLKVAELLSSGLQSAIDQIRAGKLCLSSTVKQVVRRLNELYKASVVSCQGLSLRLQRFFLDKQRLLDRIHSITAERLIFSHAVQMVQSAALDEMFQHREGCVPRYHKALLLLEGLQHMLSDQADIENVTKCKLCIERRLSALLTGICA
Description: Inhibition of ULK1 at 1 uM.

The test system of experiment [4] is Epidermal growth factor receptor (Homo sapiens), P00533 [G719C]. Description: Inhibition of EGFR G719C mutant at 1 uM. The experiment is classed as protein assay. In outline: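 Single-concentration screen using Ambit Bioscience KINOMEscan technology across a panel of 250–400 kinases. Per-kinase inhibition from this screen was summarized as S(90), the fraction of kinases inhibited by more than 90%.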

In experiment [5] the target is Phosphatidylinositol 4,5-bisphosphate 3-kinase catalytic subunit alpha isoform (Homo sapiens) (UniProt P42336). Description: Inhibition of PIK3CA at 1 uM.
The target of experiment [6] is Cyclin-dependent kinase 9 (Homo sapiens) (UniProt P50750). Description: Inhibition of CDK9 at 1 uM.
Cyclin-dependent kinase 9 (Homo sapiens), sequence (P50750 whole entry): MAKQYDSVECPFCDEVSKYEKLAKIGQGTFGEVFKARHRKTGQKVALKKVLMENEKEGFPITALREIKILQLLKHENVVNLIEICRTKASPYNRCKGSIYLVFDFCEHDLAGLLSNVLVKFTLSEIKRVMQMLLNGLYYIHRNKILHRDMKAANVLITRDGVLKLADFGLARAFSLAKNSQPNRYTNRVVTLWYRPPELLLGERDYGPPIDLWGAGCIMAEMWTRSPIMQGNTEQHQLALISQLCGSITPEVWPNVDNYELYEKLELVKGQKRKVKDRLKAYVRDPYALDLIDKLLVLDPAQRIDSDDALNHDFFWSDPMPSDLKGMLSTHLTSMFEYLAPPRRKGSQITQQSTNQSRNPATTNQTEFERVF

Phosphatidylinositol 4,5-bisphosphate 3-kinase catalytic subunit alpha isoform (Homo sapiens), sequence (P42336 whole entry, canonical isoform): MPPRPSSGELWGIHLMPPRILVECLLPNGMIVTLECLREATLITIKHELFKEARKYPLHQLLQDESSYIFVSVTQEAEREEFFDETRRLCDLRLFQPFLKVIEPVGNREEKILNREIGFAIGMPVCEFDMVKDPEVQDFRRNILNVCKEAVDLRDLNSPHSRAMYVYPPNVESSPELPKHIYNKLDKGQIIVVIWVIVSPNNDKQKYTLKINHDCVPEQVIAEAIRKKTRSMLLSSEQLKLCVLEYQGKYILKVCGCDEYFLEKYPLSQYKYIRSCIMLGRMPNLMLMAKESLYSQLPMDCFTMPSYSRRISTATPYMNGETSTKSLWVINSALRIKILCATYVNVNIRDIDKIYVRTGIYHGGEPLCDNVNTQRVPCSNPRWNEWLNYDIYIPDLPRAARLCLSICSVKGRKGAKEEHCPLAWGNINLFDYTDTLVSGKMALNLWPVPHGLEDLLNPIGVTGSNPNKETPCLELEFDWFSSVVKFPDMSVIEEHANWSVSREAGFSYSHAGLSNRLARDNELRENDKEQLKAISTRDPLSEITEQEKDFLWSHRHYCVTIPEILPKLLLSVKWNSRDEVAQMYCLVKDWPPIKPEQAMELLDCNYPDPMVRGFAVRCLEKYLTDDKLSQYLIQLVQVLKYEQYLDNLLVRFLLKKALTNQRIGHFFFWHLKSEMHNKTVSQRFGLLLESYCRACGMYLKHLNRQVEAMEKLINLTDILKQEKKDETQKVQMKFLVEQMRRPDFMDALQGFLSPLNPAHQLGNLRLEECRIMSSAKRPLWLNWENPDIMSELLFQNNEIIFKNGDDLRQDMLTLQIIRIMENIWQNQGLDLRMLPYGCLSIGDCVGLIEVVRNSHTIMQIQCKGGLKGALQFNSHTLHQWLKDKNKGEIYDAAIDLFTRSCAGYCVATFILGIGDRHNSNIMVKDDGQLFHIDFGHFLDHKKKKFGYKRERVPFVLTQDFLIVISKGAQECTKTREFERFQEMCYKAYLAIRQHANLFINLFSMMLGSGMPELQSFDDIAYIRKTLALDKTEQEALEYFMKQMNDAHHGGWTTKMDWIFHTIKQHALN
Epidermal growth factor receptor (Homo sapiens), P00533 [G719C], sequence (P00533 whole entry G719C): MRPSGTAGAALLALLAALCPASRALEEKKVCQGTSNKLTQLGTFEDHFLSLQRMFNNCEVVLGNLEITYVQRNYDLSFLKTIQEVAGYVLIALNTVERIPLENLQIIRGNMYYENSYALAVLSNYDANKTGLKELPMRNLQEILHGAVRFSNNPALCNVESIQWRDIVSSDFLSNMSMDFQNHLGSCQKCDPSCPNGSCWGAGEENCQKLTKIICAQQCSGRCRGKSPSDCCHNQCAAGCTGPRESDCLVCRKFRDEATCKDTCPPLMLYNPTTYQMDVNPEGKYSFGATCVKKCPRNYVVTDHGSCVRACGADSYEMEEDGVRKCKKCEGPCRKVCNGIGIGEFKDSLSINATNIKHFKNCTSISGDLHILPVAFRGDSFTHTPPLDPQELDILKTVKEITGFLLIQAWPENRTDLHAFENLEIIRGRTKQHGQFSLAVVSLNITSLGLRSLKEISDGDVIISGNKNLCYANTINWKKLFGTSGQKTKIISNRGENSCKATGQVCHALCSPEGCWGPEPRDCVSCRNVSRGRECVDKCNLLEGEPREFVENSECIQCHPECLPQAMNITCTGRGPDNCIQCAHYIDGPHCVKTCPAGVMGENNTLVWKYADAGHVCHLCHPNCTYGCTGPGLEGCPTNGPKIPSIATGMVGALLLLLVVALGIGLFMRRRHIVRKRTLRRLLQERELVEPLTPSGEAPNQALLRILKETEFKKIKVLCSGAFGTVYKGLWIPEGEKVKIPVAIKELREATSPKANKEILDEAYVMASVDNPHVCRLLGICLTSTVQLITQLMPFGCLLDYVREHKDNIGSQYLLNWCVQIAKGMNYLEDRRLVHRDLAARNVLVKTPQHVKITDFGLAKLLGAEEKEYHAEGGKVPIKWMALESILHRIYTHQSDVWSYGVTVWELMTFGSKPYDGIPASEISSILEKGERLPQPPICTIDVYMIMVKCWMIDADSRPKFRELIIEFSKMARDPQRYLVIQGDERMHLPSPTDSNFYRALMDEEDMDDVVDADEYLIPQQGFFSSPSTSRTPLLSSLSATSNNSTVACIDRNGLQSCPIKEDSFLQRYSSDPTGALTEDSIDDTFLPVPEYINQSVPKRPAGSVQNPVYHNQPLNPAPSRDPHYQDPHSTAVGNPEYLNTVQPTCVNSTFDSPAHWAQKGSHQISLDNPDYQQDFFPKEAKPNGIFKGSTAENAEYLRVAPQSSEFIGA

For the compound `FC(F)(F)c1ccc(Cl)cc1CN1CCNc2ncc(-c3ccnc(N4CCNCC4)c3)cc21`, the inhibition in experiment [1] was less than 50%; in experiment [2], 70%; in experiment [3], less than 50%; in experiment [4], less than 50%; in experiment [5], less than 50%; in experiment [6], less than 50%.

Consider `CN1CCN(c2ccc(-c3cnc4c(c3)N(Cc3cc(F)ccc3F)CCN4)cn2)CC1`, for which the inhibition is less than 50% in experiment [1]; 70% in experiment [2]; less than 50% in experiment [3]; less than 50% in experiment [4]; less than 50% in experiment [5]; less than 50% in experiment [6].

Consider `CN1CCN(c2ccc(-c3cnc4c(c3)N(Cc3cc(Cl)ccc3Cl)CCN4)cn2)CC1`, for which the inhibition in experiment [1], in experiment [2], in experiment [3], in experiment [4], in experiment [5] and in experiment [6] was less than 50% in each case.

In the case of `O=C(O)c1ccc(-c2cnc3c(c2)N(Cc2cc(Cl)ccc2C(F)(F)F)CCN3)cc1`, the inhibition in experiment [4] and in experiment [5] was less than 50% each time.

Take `CN1CCN(c2ccc(-c3cnc4c(c3)N(Cc3cc(Cl)ccc3C(F)(F)F)CCN4)cn2)CC1`: the inhibition in experiment [1], in experiment [2], in experiment [3], in experiment [4], in experiment [5] and in experiment [6] was less than 50% each time.

On to `COC1CCN(C(=O)c2ccc(-c3cnc4c(c3)N(Cc3cc(Cl)ccc3C(F)(F)F)CCN4)cc2)CC1`, for which the inhibition in experiment [4] and in experiment [5] was less than 50% each time.

As to `O=C(c1ccc(-c2cnc3c(c2)N(Cc2cc(Cl)ccc2C(F)(F)F)CCN3)cc1)N1CCC(N2CCCC2)CC1`, the inhibition in experiment [4] and in experiment [5] was less than 50% throughout.

As to `CN1CCN(c2ccc(-c3cnc4c(c3)N(Cc3c(F)ccc(F)c3Cl)CCN4)cn2)CC1`, the inhibition was less than 50% in experiment [1]; 92% in experiment [2]; less than 50% in experiment [3]; less than 50% in experiment [4]; less than 50% in experiment [5]; less than 50% in experiment [6].

`O=C(c1ccc(-c2cnc3c(c2)N(Cc2cc(Cl)ccc2C(F)(F)F)CCN3)cc1)N1CCCCC1`: the inhibition in experiment [4] and in experiment [5] was less than 50% throughout.

With `CC(=O)N1CCN(c2cc(-c3cnc4c(c3)N(Cc3cc(Cl)ccc3C(F)(F)F)CCN4)ccn2)CC1`, the inhibition in experiment [1], in experiment [2], in experiment [3], in experiment [4], in experiment [5] and in experiment [6] was less than 50% in each case.
